Experimental data as given in ChEMBL document CHEMBL2177011, “Discovery, synthesis, and biological evaluation of orally active pyrrolidone derivatives as novel inhibitors of p53-MDM2 protein-protein interaction” (J Med Chem, 2012).

Key:
[1] = biological target: Tumour suppressor p53/oncoprotein Mdm2 (Homo sapiens, UniProt Q00987); assay: (§1) Inhibition of p53-MDM2 interaction after 1 hr by fluorescence polarization assay; format: protein assay
[2] = biological target: Tumour suppressor p53/oncoprotein Mdm2 (Homo sapiens, UniProt P04637+Q00987); assay: as §1; format: protein assay
Tumour suppressor p53/oncoprotein Mdm2 (Homo sapiens, UniProt P04637+Q00987), sequence (P04637 whole entry): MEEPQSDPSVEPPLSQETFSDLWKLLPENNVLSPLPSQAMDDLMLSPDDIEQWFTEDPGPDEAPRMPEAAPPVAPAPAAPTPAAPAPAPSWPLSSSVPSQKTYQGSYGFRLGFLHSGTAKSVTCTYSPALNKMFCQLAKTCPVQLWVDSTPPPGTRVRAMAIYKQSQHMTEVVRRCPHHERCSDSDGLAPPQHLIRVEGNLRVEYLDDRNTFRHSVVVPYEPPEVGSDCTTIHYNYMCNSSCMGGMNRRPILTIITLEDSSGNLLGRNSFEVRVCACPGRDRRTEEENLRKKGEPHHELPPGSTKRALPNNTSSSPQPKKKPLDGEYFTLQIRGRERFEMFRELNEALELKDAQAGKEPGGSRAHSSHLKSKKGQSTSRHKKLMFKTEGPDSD
Tumour suppressor p53/oncoprotein Mdm2 (Homo sapiens, UniProt P04637+Q00987), sequence (Q00987 whole entry): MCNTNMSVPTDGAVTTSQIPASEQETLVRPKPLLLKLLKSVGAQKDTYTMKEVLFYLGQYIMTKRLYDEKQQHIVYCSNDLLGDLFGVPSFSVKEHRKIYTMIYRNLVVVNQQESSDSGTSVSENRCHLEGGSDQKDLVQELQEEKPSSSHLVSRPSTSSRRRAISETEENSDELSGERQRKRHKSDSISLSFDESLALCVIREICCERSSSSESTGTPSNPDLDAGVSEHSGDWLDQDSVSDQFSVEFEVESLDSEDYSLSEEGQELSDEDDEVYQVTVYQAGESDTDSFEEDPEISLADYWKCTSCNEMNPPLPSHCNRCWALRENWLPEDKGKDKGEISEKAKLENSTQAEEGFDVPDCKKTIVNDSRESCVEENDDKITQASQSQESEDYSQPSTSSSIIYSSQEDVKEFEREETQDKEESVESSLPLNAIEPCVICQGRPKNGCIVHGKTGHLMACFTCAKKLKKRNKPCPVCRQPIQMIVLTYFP

NCI-H1299 = assay: Antiproliferative activity against p53 deficient human NCI-H1299 cells after 72 hrs by MTT assay; format: functional, cell-based; settings: NCI-H1299, 72 h
Outline: (§2)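 Cells seeded at 5−6 × 10⁴ per well and cultured 24 h, then exposed in triplicate wells to a range of compound concentrations for 72 h, with 0.1% DMSO as control. MTT (5 mg/mL solution) was added for 4 h at 37 °C, formazan dissolved in DMSO, absorbance read at 570 nm. Drug-free wells served as blanks; IC50 calculated.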

A549 = assay: Antiproliferative activity against human A549 cells expressing wild type p53 after 72 hrs by MTT assay; format: functional, cell-based; outline: as §2
U2OS = assay: Antiproliferative activity against human U2OS cells expressing wild type p53 after 72 hrs by MTT assay; format: functional, cell-based; outline: as §2
SAOS-2 = assay: Antiproliferative activity against p53 deficient human Saos2 cells after 72 hrs by MTT assay; format: functional, cell-based; settings: SAOS-2, 72 h; outline: as §2
[3] = biological target: Tumour suppressor protein p53/Mdm4 (Homo sapiens, UniProt P04637+O15151); assay: Inhibition of p53-MDMX interaction after 1 hr by fluorescence polarization assay; format: protein assay
Tumour suppressor protein p53/Mdm4, sequence (P04637 whole entry): as the sequence (P04637 whole entry) above
Tumour suppressor protein p53/Mdm4, sequence (O15151 whole entry): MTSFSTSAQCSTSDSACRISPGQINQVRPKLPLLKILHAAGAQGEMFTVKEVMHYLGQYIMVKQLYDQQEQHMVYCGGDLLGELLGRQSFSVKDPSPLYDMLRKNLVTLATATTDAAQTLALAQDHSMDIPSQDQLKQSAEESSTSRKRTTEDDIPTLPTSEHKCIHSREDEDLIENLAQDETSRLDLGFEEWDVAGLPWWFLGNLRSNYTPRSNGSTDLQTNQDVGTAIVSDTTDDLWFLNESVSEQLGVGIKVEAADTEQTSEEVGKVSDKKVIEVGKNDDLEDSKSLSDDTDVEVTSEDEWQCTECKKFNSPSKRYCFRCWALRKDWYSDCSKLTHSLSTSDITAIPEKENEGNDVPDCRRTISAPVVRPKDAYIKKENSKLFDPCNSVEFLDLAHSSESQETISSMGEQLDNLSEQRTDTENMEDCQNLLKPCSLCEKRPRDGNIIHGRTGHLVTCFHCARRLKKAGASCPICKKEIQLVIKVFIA

[4] = Homo sapiens, A549, 72 h, read-out: IC50
[5] = Homo sapiens, U2OS, 72 h, read-out: IC50

Tumour suppressor p53/oncoprotein Mdm2 (Homo sapiens, UniProt Q00987), sequence (P04637 whole entry): as the sequence (P04637 whole entry) above
Tumour suppressor p53/oncoprotein Mdm2 (Homo sapiens, UniProt Q00987), sequence (Q00987 whole entry): as the sequence (Q00987 whole entry) above

Molecule `O=C(C1=C(O)C(=O)N(CCCn2ccnc2)C1c1ccc(Cl)cc1)c1ccccc1` (stereo not given) has a Ki [1] of 23.3 µM.

With `O=C(C1=C(O)C(=O)N(CCCn2ccnc2)C1c1ccc([N+](=O)[O-])cc1)c1ccccc1` (stereo not given) the Ki [1] was 0.7 µM.

`Cc1ccc(C2C(C(=O)c3ccccc3)=C(O)C(=O)N2CCCn2ccnc2)cc1` (stereo not given) was tested, and the Ki [1] was 0.78 µM.

`O=C(C1=C(O)C(=O)N(CCCn2ccnc2)C1c1ccccc1Br)c1ccccc1` (stereo not given) was tested, and the Ki [1] was 0.43 µM.

`O=C(C1=C(O)C(=O)N(CCCn2ccnc2)C1c1ccsc1)c1ccccc1` (stereo not given) was tested, and the Ki [2] was “Not Active”.

For `O=C(C1=C(O)C(=O)N(CCCn2ccnc2)C1c1cccs1)c1ccccc1` (stereo not given), the Ki [2] was “Not Active”.

`O=c1c2cnn(-c3ccccc3)c2nc(Cc2ccccc2)n1Cc1ccccc1` was tested, and the Ki [1] was 2.13 µM.

In the case of `O=C(C1=C(Nc2ccc(I)cc2)C(=O)N(CCCn2ccnc2)C1c1ccc(Br)cc1)c1ccccc1` (stereo not given), the IC50 (NCI-H1299) is reported as 19.4 µM, the IC50 (A549; [4]) is reported as 24.5 µM and the IC50 (U2OS; [5]) is reported as 12 µM. It also gave an IC50 (SAOS-2) of 23.4 µM and a Ki [1] of 0.27 µM.

In the case of `COc1ccc(C(=O)C2=C(O)C(=O)N(c3nccs3)C2c2ccc(C)cc2)cc1` (stereo not given), the Ki [1] is reported as 2.5 µM.

Work on `O=C(C1=C(O)C(=O)N(CCCn2ccnc2)C1c1ccc(C(F)(F)F)cc1)c1ccccc1` (stereo not given) yielded a Ki [1] of 0.81 µM.

`O=C(C1=C(O)C(=O)N(CCCn2ccnc2)C1c1ccc(Br)cc1)c1ccccc1` (stereo not given) was tested, and the Ki [3] was “Not Active”, the IC50 (NCI-H1299) was 20 µM and the IC50 (A549; [4]) was 73.1 µM. For the same molecule, the IC50 (U2OS; u2os) was “Not Active”, the IC50 (SAOS-2) was 31.6 µM and the Ki [1] was 0.29 µM.

With `O=C(C1=C(O)C(=O)N(CCCn2ccnc2)C1c1ccc(Br)cc1)c1ccc(Br)cc1` (stereo not given) the Ki [1] was 24.9 µM.

`NC1=C(C(=O)c2ccccc2)C(c2ccc(Br)cc2)N(CCCn2ccnc2)C1=O` (stereo not given) was tested, and the Ki [3] was “Not Active”, the IC50 (NCI-H1299) was 168 µM and the IC50 (A549; a549) was “Not Active”. For the same molecule, the IC50 (U2OS; [5]) was 149 µM, the IC50 (SAOS-2) was 107 µM and the Ki [1] was 0.048 µM.

For `O=C(C1=C(O)C(=O)N(CCCn2ccnc2)C1c1cccc(O)c1)c1ccccc1` (stereo not given), the Ki [2] was “Not Active”.

For `O=C(C1=C(O)C(=O)N(CCc2ccccc2)C1c1ccc(Br)cc1)c1cccs1` (stereo not given), the Ki [1] was 12 µM.

With `O=C(CSc1nnc(-c2ccc(O)cc2)n1-c1ccccc1)Nc1ccccc1` the Ki [1] was 86 µM.

In the case of `O=C(C1=C(O)C(=O)N(CCCn2ccnc2)C1c1ccc(Cl)nc1)c1ccccc1` (stereo not given), the Ki [2] is reported as “Not Active”.

For `O=C(C1=C(Nc2ccccc2Br)C(=O)N(CCCn2ccnc2)C1c1ccc(Br)cc1)c1ccccc1` (stereo not given), the IC50 (NCI-H1299) was 15.6 µM, the IC50 (A549; [4]) was 20.1 µM and the IC50 (U2OS; [5]) was 16.9 µM. It also gave an IC50 (SAOS-2) of 19.6 µM and a Ki [1] of 0.15 µM.

`c1ccc(CN2CCN(Cc3ccccc3)C2c2cccnc2)cc1` showed a Ki [1] of 1.76 µM.

With `O=C(C1=C(O)C(=O)N(Cc2cccnc2)C1c1ccc(Cl)cc1)c1ccccc1` (stereo not given) the Ki [1] was 0.57 µM.

Molecule `C[C@@H](NC1=C(C(=O)c2ccccc2)[C@H](c2ccc(Br)cc2)N(CCCn2ccnc2)C1=O)c1ccccc1` has an IC50 (NCI-H1299) of 17 µM, an IC50 (A549; [4]) of 15.7 µM and an IC50 (U2OS; [5]) of 30.8 µM. For the same molecule, the IC50 (SAOS-2) was 13.2 µM.

Work on `O=C(C1=C(Nc2cccc(Br)c2)C(=O)N(CCCn2ccnc2)C1c1ccc(Br)cc1)c1ccccc1` (stereo not given) yielded an IC50 (NCI-H1299) of 11.5 µM, an IC50 (A549; [4]) of 15.8 µM and an IC50 (U2OS; [5]) of 11.9 µM. The IC50 (SAOS-2) was 9.09 µM and the Ki [1] was 0.15 µM.

In the case of `O=C(C1=C(O)C(=O)N(CCCn2ccnc2)C1c1ccc(Br)cc1)c1ccccc1Cl` (stereo not given), the Ki [2] is reported as “Not Active”.

In the case of `O=C(C1=C(O)C(=O)N(CCCn2ccnc2)C1c1ccc2ccccc2c1)c1ccccc1` (stereo not given), the Ki [2] is reported as “Not Active”.

`O=C(C1=C(O)C(=O)N(CCCn2ccnc2)C1c1ccc(Br)cc1)c1ccccc1[N+](=O)[O-]` (stereo not given) gave a Ki [1] of 15.3 µM.

`COc1ccc(CCN2C(=O)C(O)=C(C(=O)c3cccs3)C2c2ccc(C)cc2)cc1` (stereo not given) was tested, and the Ki [1] was 48.8 µM.

In the case of `CCCCOC1=C(C(=O)c2ccccc2)C(c2ccc(Br)cc2)N(CCCn2ccnc2)C1=O` (stereo not given), the Ki [3] is reported as “Not Active”, the IC50 (NCI-H1299) is reported as 17.1 µM and the IC50 (A549; [4]) is reported as 18.5 µM. For the same molecule, the IC50 (U2OS; [5]) was 32.4 µM, the IC50 (SAOS-2) was 11.6 µM and the Ki [1] was 0.47 µM.

`O=C(C1=C(Nc2ccc(OC(F)(F)F)cc2)C(=O)N(CCCn2ccnc2)C1c1ccc(Br)cc1)c1ccccc1` (stereo not given) gave an IC50 (NCI-H1299) of 11.5 µM, an IC50 (A549; [4]) of 20.8 µM and an IC50 (U2OS; [5]) of 11.5 µM. For the same molecule, the IC50 (SAOS-2) was 17.9 µM and the Ki [1] was 0.12 µM.

In the case of `Cc1ccc(C2C(C(=O)c3ccccc3)=C(O)C(=O)N2CCCn2ccnc2)c(C)c1` (stereo not given), the Ki [1] is reported as 10.7 µM.

With `O=C(C1=C(O)C(=O)N(CCCn2ccnc2)C1c1cccnc1)c1ccccc1` (stereo not given) the Ki [2] was “Not Active”.

`O=C(C1=C(NCc2ccccc2)C(=O)N(CCCn2ccnc2)C1c1ccc(Br)cc1)c1ccccc1` (stereo not given) was tested, and the IC50 (NCI-H1299) was 25.3 µM, the IC50 (A549; [4]) was 52.8 µM and the IC50 (U2OS; [5]) was 32.5 µM. It also gave an IC50 (SAOS-2) of 31.6 µM and a Ki [1] of 0.47 µM.

In the case of `CC(C)(C)c1ccc(C2C(C(=O)c3ccccc3)=C(O)C(=O)N2CCCn2ccnc2)cc1` (stereo not given), the Ki [1] is reported as 10.9 µM.

Molecule `O=C(C1=C(O)C(=O)N(CCCn2ccnc2)C1c1ccc(Br)cc1)c1ccc(Cl)cc1` (stereo not given) has a Ki [1] of 0.91 µM.

In the case of `O=C(C1=C(O)C(=O)N(CCCn2ccnc2)C1c1ccc(Br)cc1)c1ccc([N+](=O)[O-])cc1` (stereo not given), the Ki [1] is reported as 2.54 µM.

`Cc1ccc(NC2=C(C(=O)c3ccccc3)C(c3ccc(Br)cc3)N(CCCn3ccnc3)C2=O)cc1` (stereo not given) showed an IC50 (NCI-H1299) of 25.8 µM, an IC50 (A549; [4]) of 29.4 µM and an IC50 (U2OS; [5]) of 24.1 µM. The IC50 (SAOS-2) was 31.9 µM and the Ki [1] was 0.14 µM.

Work on `O=C(C1=C(O)C(=O)N(CCCn2ccnc2)C1c1cccc([N+](=O)[O-])c1)c1ccccc1` (stereo not given) yielded a Ki [1] of 0.83 µM.

With `O=C(C1=C(OCc2ccccc2)C(=O)N(CCCn2ccnc2)C1c1ccc(Br)cc1)c1ccccc1` (stereo not given) the Ki [3] was “Not Active” and the Ki [1] was 2.07 µM.

With `O=C(C1=C(O)C(=O)N(CCCn2ccnc2)C1c1ccco1)c1ccccc1` (stereo not given) the Ki [2] was “Not Active”.

`O=C(C1=C(O)C(=O)N(CCCn2ccnc2)C1c1ccccn1)c1ccccc1` (stereo not given) was tested, and the Ki [2] was “Not Active”.

In the case of `O=C(C1=C(O)C(=O)N(CCCn2ccnc2)C1c1ccccc1O)c1ccccc1` (stereo not given), the Ki [2] is reported as “Not Active”.

`O=C(C1=C(O)C(=O)N(CCCn2ccnc2)C1c1ccc(F)cc1)c1ccccc1` (stereo not given) showed a Ki [1] of 0.88 µM.

In the case of `CCOc1ccc(NC2=C(C(=O)c3ccccc3)C(c3ccc(Br)cc3)N(CCCn3ccnc3)C2=O)cc1` (stereo not given), the IC50 (NCI-H1299) is reported as 19.9 µM, the IC50 (A549; [4]) is reported as 20.2 µM and the IC50 (U2OS; [5]) is reported as 26.2 µM. The IC50 (SAOS-2) was 30.9 µM and the Ki [1] was 0.35 µM.

`O=C(C1=C(Nc2ccc(F)cc2)C(=O)N(CCCn2ccnc2)C1c1ccc(Br)cc1)c1ccccc1` (stereo not given) gave an IC50 (NCI-H1299) of 25.4 µM, an IC50 (A549; [4]) of 27.4 µM and an IC50 (U2OS; [5]) of 30 µM. For the same molecule, the IC50 (SAOS-2) was 32.7 µM and the Ki [1] was 0.43 µM.

In the case of `COc1ccc(C2C(C(=O)c3ccccc3)=C(O)C(=O)N2CCCn2ccnc2)cc1` (stereo not given), the Ki [2] is reported as “Not Active”.

Work on `O=C(C1=C(Nc2ccccc2)C(=O)N(CCCn2ccnc2)C1c1ccc(Br)cc1)c1ccccc1` (stereo not given) yielded an IC50 (NCI-H1299) of 21.2 µM, an IC50 (A549; [4]) of 24.1 µM and an IC50 (U2OS; [5]) of 25.7 µM. It also gave an IC50 (SAOS-2) of 24.4 µM and a Ki [1] of 0.14 µM.

With `O=C(C1=C(Nc2ccc(Br)cc2)C(=O)N(CCCn2ccnc2)C1c1ccc(Br)cc1)c1ccccc1` (stereo not given) the IC50 (NCI-H1299) was 19.2 µM, the IC50 (A549; [4]) was 22.2 µM and the IC50 (U2OS; [5]) was 13 µM. The IC50 (SAOS-2) was 23.8 µM and the Ki [1] was 0.19 µM.

Work on `O=C(C1=C(O)C(=O)N(CCCn2ccnc2)C1c1ccc(Br)cc1)c1ccc(I)cc1` (stereo not given) yielded a Ki [1] of 3.59 µM.

Molecule `Cc1cc(C)cc(C2C(C(=O)c3ccccc3)=C(O)C(=O)N2CCCn2ccnc2)c1` (stereo not given) has a Ki [1] of 0.91 µM.

For `O=C(C1=C(O)C(=O)N(CCCn2ccnc2)C1c1ccc(Br)cc1)c1ccc(F)cc1` (stereo not given), the Ki [1] was 1.46 µM.

For `O=C(C1=C(O)C(=O)N(CCCn2ccnc2)C1c1ccc(Cl)cc1)c1ccc2c(c1)OCCO2` (stereo not given), the Ki [1] was 1.37 µM.

For `O=C(C1=C(O)C(=O)N(CCCn2ccnc2)C1c1ccc(Cl)cc1Cl)c1ccccc1` (stereo not given), the Ki [1] was 39.4 µM.

`O=C(C1=C(Nc2ccc(Cl)cc2)C(=O)N(CCCn2ccnc2)C1c1ccc(Br)cc1)c1ccccc1` (stereo not given) showed an IC50 (NCI-H1299) of 25 µM, an IC50 (A549; [4]) of 29.9 µM and an IC50 (U2OS; [5]) of 22.8 µM. It also gave an IC50 (SAOS-2) of 24.8 µM and a Ki [1] of 0.23 µM.
